Activity calls are given as the source filed them. The rule behind the calls is not given here. Starred links: 1 amine or outer side, 2 acyl side, 3 side chain; linkers in the order of their positions; H or OH if unused. Non-standard residues stand in square brackets, D forms with d. Residues, ends and D or L forms follow the SMILES beside them. X1 = N=C(N)N(O)CCC[C@H](N[*:1])C(=O)[*:2]
Tests used:
[1] = tested on: HeLa; assay: Cytotoxicity against human HeLa cells at 30 uM after 24 hrs by EZ-cytox dye based assay; format: cell-based
Outline: (§1)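 Cells were seeded at 5.0 × 10^4 per well and grown 24 h, then exposed to compound for 24 h and washed with PBS. They were incubated 2 h in DMEM with EZ-Cytox reagent, and viability was read as water-soluble formazan optical density at 450 nm.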

[2] = tested on: B16-F10; assay: Cytotoxicity against mouse B16F10 cells at 30 uM after 24 hrs by EZ-cytox dye based assay; format: cell-based; conditions: b16-f10, 24 h; outline: as §1
[3] = tested on: 4T1; assay: Cytotoxicity against mouse 4T1 cells at 30 uM after 24 hrs by EZ-cytox dye based assay; format: cell-based; conditions: 4t1, 24 h; outline: as §1
[4] = tested on: B16-F0; assay: Cytotoxicity against mouse B16F0 cells at 30 uM after 24 hrs by EZ-cytox dye based assay; format: cell-based; conditions: b16-f0, 24 h; outline: as §1
[5] = tested on: B16-F10; assay: Antimelanogenic activity in mouse B16F10 cells assessed as inhibition of alpha-MSH-stimulated melanin synthesis by measuring reduction in TRP2 expression up to 10 uM measured after 24 hrs by Western blot analysis; format: functional, cell-based
Outline: (§2)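 B16F10 cells at 1.0 × 10^5 cells/mL were preincubated 24 h, then exposed to α-MSH (100 nM) plus 5, 7.5 or 10 μM compound for 24 h. Cells were lysed in M-per buffer. Whole-cell protein was run on SDS-PAGE and blotted to nitrocellulose, probed with anti-TRP-1 or anti-TRP-2 antibodies, and detected by chemiluminescence on film.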

[6] = tested on: B16-F10; assay: Antimelanogenic activity in mouse B16F10 cells assessed as inhibition of alpha-MSH-stimulated melanin synthesis up to 10 uM measured after 24 hrs; format: functional, cell-based
Outline: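 B16F10 cells (3.5 × 10^4 per well) were grown 24 h in phenol red-free complete DMEM at 37 °C, 5% CO2. They were then given α-MSH (200 nM) with compound at 0–10 μM for 24 h. Cells were PBS-washed, trypsin-EDTA detached and centrifuged. Melanin was read as absorbance at 405 nm; mean ± SD, n = 3.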

[7] = tested on: B16-F10; assay: Antimelanogenic activity in mouse B16F10 cells assessed as inhibition of alpha-MSH-stimulated melanin synthesis by measuring reduction in TRP1 expression up to 10 uM measured after 24 hrs by Western blot analysis; format: functional, cell-based; outline: as §2

Structure (SMILES)	Activity [1]	Activity [2]	Activity [3]	Activity [4]	inhibition [5]	inhibition [6]	inhibition [7]
CC(C)C[C@@H]1NC(=O)[C@@H](CC(C)C)NC(=O)[C@H](CCCN(O)C(=N)N)NC(=O)[C@H](Cc2c[nH]c3ccccc23)NC(=O)[C@@H](C(C)C)NC1=O (cyclo(L[dV]W[X1][dL]))	Non-Toxic	Non-Toxic	Non-Toxic	Non-Toxic			
CC(C)C[C@H]1NC(=O)[C@H](CCCN(O)C(=N)N)NC(=O)[C@H](Cc2c[nH]c3ccccc23)NC(=O)[C@@H](C(C)C)NC(=O)[C@H](C(C)C)NC1=O	Non-Toxic	Non-Toxic	Non-Toxic	Non-Toxic	Active	Active	Active

Reference: ChEMBL document CHEMBL4251677, “Pentaminomycins A and B, Hydroxyarginine-Containing Cyclic Pentapeptides from Streptomyces sp. RK88-1441” (J Nat Prod, 2018)
